Results as given in ChEMBL document CHEMBL1143122, “Novel analogs of D-e-MAPP and B13. Part 1: synthesis and evaluation as potential anticancer agents” (Bioorg Med Chem, 2008).

Tests used:
LOX IMVI = test: Antiproliferative activity against human LOXIMVI cells after 48 hrs; assay type: functional
Method in brief: (§1)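 NCI 60-cell screen. Cells were grown in RPMI 1640 with 5% FBS and 2 mM L-glutamine, then plated at 5,000–40,000 cells/well according to doubling time and preincubated for 24 h at 37 °C in 5% CO2. Compounds were dissolved in DMSO at 400× the top final concentration and tested at five 10-fold dilutions from 10−4 to 10−8 M for 48 h. Growth was read spectrophotometrically; GI50 is 50% net protein reduction.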

Malme-3M = test: Antiproliferative activity against human MALME3M cells after 48 hrs; assay type: functional; method in brief: as §1
SK-MEL-2 = test: Antiproliferative activity against human SKMEL2 cells after 48 hrs; assay type: functional; details: SK-MEL-2, 48 h; method in brief: as §1
SK-MEL-5 = test: Antiproliferative activity against human SKMEL5 cells after 48 hrs; assay type: functional; details: SK-MEL-5, 48 h; method in brief: as §1
UACC-62 = test: Antiproliferative activity against human UACC62 cells after 48 hrs; assay type: functional; details: UACC-62, 48 h
Method in brief: (§2)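 NCI 60-cell-line screen. Lines grown in RPMI 1640 with 5% fetal bovine serum and 2 mM L-glutamine, plated at 5,000–40,000 cells/well according to doubling time, left 24 h at 37 °C in 5% CO2. Drug stocks in DMSO at 400-fold the top final concentration. Five 10-fold dilutions, 10−4 to 10−8 M, incubated 48 h. Growth read spectrophotometrically as net protein; GI50 taken as 50% reduction.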

IGROV-1 = test: Antiproliferative activity against human IGROV1 cells after 48 hrs; assay type: functional; details: IGROV-1, 48 h; method in brief: as §1
OVCAR-8 = test: Antiproliferative activity against human OVCAR8 cells after 48 hrs; assay type: functional; details: OVCAR-8, 48 h; method in brief: as §1
786-0 = test: Antiproliferative activity against human 786-0 cells after 48 hrs; assay type: functional; details: 786-0, 48 h; method in brief: as §1
A498 = test: Antiproliferative activity against human A498 cells after 48 hrs; assay type: functional; details: A498, 48 h; method in brief: as §1
ACHN = test: Antiproliferative activity against human ACHN cells after 48 hrs; assay type: functional; method in brief: as §1
SN12C = test: Antiproliferative activity against human SN12C cells after 48 hrs; assay type: functional; method in brief: as §1
TK-10 = test: Antiproliferative activity against human TK10 cells after 48 hrs; assay type: functional; details: TK-10, 48 h; method in brief: as §2
HOP-62 = test: Antiproliferative activity against human HOP62 cells after 48 hrs; assay type: functional; details: HOP-62, 48 h; method in brief: as §1
HOP-92 = test: Antiproliferative activity against human HOP92 cells after 48 hrs; assay type: functional; details: HOP-92, 48 h; method in brief: as §1
NCI-H460 = test: Antiproliferative activity against human NCI-H460 cells after 48 hrs; assay type: functional; details: NCI-H460, 48 h; method in brief: as §1
NCI-H522 = test: Antiproliferative activity against human NCI-H522 cells after 48 hrs; assay type: functional; details: NCI-H522, 48 h; method in brief: as §1
HCC 2998 = test: Antiproliferative activity against human HCC2998 cells after 48 hrs; assay type: functional; details: HCC 2998, 48 h; method in brief: as §1
HCT-116 = test: Antiproliferative activity against human HCT116 cells after 48 hrs; assay type: functional; details: HCT-116, 48 h; method in brief: as §1
KM12 = test: Antiproliferative activity against human KM12 cells after 48 hrs; assay type: functional; details: Homo sapiens, KM12, 48 h; method in brief: as §1
SW-620 = test: Antiproliferative activity against human SW620 cells after 48 hrs; assay type: functional; details: SW-620, 48 h; method in brief: as §2
SF-295 = test: Antiproliferative activity against human SF295 cells after 48 hrs; assay type: functional; details: SF-295, 48 h; method in brief: as §1
SNB-75 = test: Antiproliferative activity against human SNB75 cells after 48 hrs; assay type: functional; details: SNB-75, 48 h; method in brief: as §1
MCF7 = test: Drug level in human MCF7 cells at 10 uM per 10^6 cells after 0.5 hrs; assay type: ADME, cell-based; details: mcf7, 0.5 h
Method in brief: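 MCF7 cells kept in RPMI 1640 with 10% fetal calf serum at 37 °C, 5% CO2, then treated with 10 μM analog. Intracellular analog measured over time by HPLC-MS in positive-ion MRM mode. Quantified against calibration curves made by spiking an artificial matrix with standards plus internal standard, using analyte/IS peak-area ratios and linear regression. Reported as pmol per 1×10^6 cells.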

CCRF-CEM = test: Antiproliferative activity against human CCRF-CEM cells after 48 hrs; assay type: functional; method in brief: as §1
[1] = Antiproliferative activity against human HL60(TB) cells after 48 hrs; assay type: functional, HL-60(TB); details: HL-60, 48 h
Method in brief: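 NCI 60-line panel screen: cells grown in RPMI 1640 with 5% fetal bovine serum and 2 mM L-glutamine, plated at 5,000–40,000 cells/well by doubling time, and preincubated 24 h at 37 °C in 5% CO2. Drugs were solubilised in DMSO at 400-fold the final maximum and tested at five 10-fold dilutions from 10−4 to 10−8 M for 48 h. Net protein was read spectrophotometrically, and the concentration giving 50% reduction was reported as log10 GI50.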

K562 = test: Antiproliferative activity against human K562 cells after 48 hrs; assay type: functional; details: K562, 48 h; method in brief: as §1
[2] = Antiproliferative activity against human […] cells after 48 hrs; assay type: functional; method in brief: as §1
[3] = read-out: Log LC50 (the source's name) (converted)

C[C@@H](NC(=O)CCCCCCCCCCCCCCC[n+]1ccccc1)[C@@H](O)c1ccccc1.[Br-]
GI50 (LOX IMVI): 3.55 µM | LC50 (LOX IMVI): 51.3 µM | TGI (LOX IMVI; read-out: Log TGI (converted)): 13.5 µM | GI50 (Malme-3M): 1.66 µM | LC50 (Malme-3M): 5.75 µM | TGI (Malme-3M; read-out: Log TGI (converted)): 3.09 µM | GI50 (SK-MEL-2): 2.19 µM | TGI (SK-MEL-2; read-out: Log TGI (converted)): 4.37 µM | GI50 (SK-MEL-5): 1.58 µM | CC50 (SK-MEL-5; [3]): 5.5 µM | TGI (SK-MEL-5; read-out: Log TGI (converted)): 2.95 µM | GI50 (UACC-62): 1.48 µM | LC50 (UACC-62): 5.75 µM | TGI (UACC-62; read-out: Log TGI (converted)): 2.88 µM | GI50 (IGROV-1): 1.62 µM | TGI (IGROV-1; read-out: Log TGI (converted)): 3.31 µM | GI50 (OVCAR-8): 2.75 µM | CC50 (OVCAR-8; [3]): > 100 µM | TGI (OVCAR-8; read-out: Log TGI (converted)): 13.5 µM | GI50 (786-0): 2.63 µM | CC50 (786-0; [3]): 34.7 µM | TGI (786-0; read-out: Log TGI (converted)): 8.51 µM | GI50 (A498): 12.9 µM | CC50 (A498; [3]): 61.7 µM | TGI (A498; read-out: Log TGI (converted)): 28.2 µM | GI50 (ACHN): 17 µM | CC50 (ACHN; [3]): 64.6 µM | TGI (ACHN; read-out: Log TGI (converted)): 33.1 µM | GI50 (SN12C): 1.74 µM | LC50 (50% net cell kill) (SN12C): 7.76 µM | TGI (SN12C; read-out: Log TGI (converted)): 3.63 µM | GI50 (TK-10): 4.9 µM | CC50 (TK-10; [3]): 40.7 µM | TGI (TK-10; read-out: Log TGI (converted)): 15.8 µM | GI50 (HOP-62): 2.69 µM | CC50 (HOP-62; [3]): 38 µM | TGI (HOP-62; read-out: Log TGI (converted)): 8.91 µM | GI50 (HOP-92): 0.0407 µM | LC50 (HOP-92): 5.75 µM | TGI (HOP-92; read-out: Log TGI (converted)): 0.912 µM | GI50 (NCI-H460): 2.95 µM | CC50 (NCI-H460; [3]): > 100 µM | TGI (NCI-H460; read-out: Log TGI (converted)): 11.5 µM | GI50 (NCI-H522): 1.48 µM | TGI (NCI-H522; read-out: Log TGI (converted)): 3.63 µM | GI50 (HCC 2998): 1.51 µM | CC50 (HCC 2998; [3]): 6.03 µM | TGI (HCC 2998; read-out: Log TGI (converted)): 3.02 µM | GI50 (HCT-116): 3.39 µM | LC50 (HCT-116): 58.9 µM | TGI (HCT-116; read-out: Log TGI (converted)): 13.2 µM | GI50 (KM12): 1.74 µM | CC50 (KM12; [3]): 5.75 µM | TGI (KM12; read-out: Log TGI (converted)): 3.16 µM | GI50 (SW-620): 4.27 µM | LC50 (concentration killing 50% of cells) (SW-620): 66.1 µM | TGI (SW-620; read-out: Log TGI (converted)): 17.4 µM | GI50 (SF-295): 8.32 µM | LC50 (SF-295): 63.1 µM | TGI (SF-295; read-out: Log TGI (converted)): 24 µM | GI50 (SNB-75): 2.95 µM | CC50 (SNB-75; [3]): 9.77 µM | TGI (SNB-75; read-out: Log TGI (converted)): 5.37 µM | Drug uptake (MCF7): 800 pmol | GI50 (CCRF-CEM): < 0.01 µM | GI50 [1]: 1.12 µM | LC50 [1]: > 100 µM | TGI ([1]; read-out: Log TGI (converted)): 3.72 µM | GI50 (K562): 0.832 µM | LC50 (K562): > 100 µM | TGI (K562; read-out: Log TGI (converted)): 3.98 µM | GI50 [2]: 2.57 µM | LC50 [2]: > 100 µM | TGI ([2]; read-out: Log TGI (converted)): 8.71 µM
